# Screening data as filed in PubChem BioAssay.
# MrgX1 PAM = allosterically activates human MrgX1 receptor signaling | MrgX1-HEK293, Fluo-4 calcium flux, FDSS; stronger effect = higher value | B-score at 10 µM | 310,000 compounds, 0.63% hits | AID 588675;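 active means plate-corrected calcium response at least 3 library SD above typical, normal starting fluorescence, not activating the receptor alone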;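 further: compound read alongside a low EC10 to EC30 dose of BAM8-22 agonist; peak minus trough fluorescence over baseline measured at the second addition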
# RGS4 inh = inhibitors of human RGS4 | HEK293 M3R/RGS4 inducible, Fluo-4 calcium flux; stronger effect = higher value; triggered by carbachol at its EC20 | AID 463165 | B-score at 10 µM | P49798 | 310,000 compounds, 0.45% hits;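 active means B-score, a plate-corrected calcium signal, over three deviations above library mean, with baseline fluorescence within five deviations of library mean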;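 further: RGS4 expression induced by doxycycline in cells with stable M3 receptor; B-score is computed from the integrated fluorescence ratio over baseline after carbachol; higher B-score means a larger calcium signal and so more RGS4 inhibition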
# Target sequence (P49798 whole entry, looked up): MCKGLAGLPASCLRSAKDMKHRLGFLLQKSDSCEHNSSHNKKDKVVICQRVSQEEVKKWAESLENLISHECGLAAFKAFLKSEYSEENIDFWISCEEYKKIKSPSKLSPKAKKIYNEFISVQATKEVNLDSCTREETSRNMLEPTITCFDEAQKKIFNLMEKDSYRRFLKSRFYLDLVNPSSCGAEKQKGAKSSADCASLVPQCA
# RGS4 act = RGS4 potentiation or activation; HEK293 M3R/inducible RGS4, carbachol calcium flux Fluo4; stronger effect = lower value; B-score at 10 µM; 310,000 compounds, 0.92% hits;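 active means B-score of the integrated calcium signal more than 4 SD below the library mean, with starting fluorescence not abnormally high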;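 further: negative B-score means reduced calcium response which marks RGS4 activation or potentiation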
#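 Reagent: ECmax carbachol challenge; Test system: M3R-expressing HEK293 line, RGS4 induced by doxycycline; Schedule: overnight RGS4 induction, 30 min dye load 37 °C, 20 min compound RT; Detection: calcium dye Fluo4 fluorescence; Read-out: Agonist-evoked peak-minus-minimum fluorescence over baseline, integrated ratio, B score.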
# MrgX1 antag = human MrgX1 receptor antagonism, primary screen; Q96LB2; MRGX1-HEK293 calcium flux, Fluo-4, BAM8-22 antagonism; stronger effect = lower value; B-score at 10 µM; 310,000 compounds, 1.3% hits; AID 588676;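 active means calcium-response B-score plate-corrected more than 3 library SD below zero, starting fluorescence within 5 deviations, no agonist response on first addition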;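 further: peak minus trough fluorescence over baseline after final BAM8-22 challenge near maximal dose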
# MrgX1 ag = activates human MrgX1 receptor signaling. Q96LB2. MrgX1-HEK293 cells, Fluo-4 calcium fluorescence, agonist mode; stronger effect = higher value. B-score at 10 µM. 310,000 compounds, 0.44% hits. AID 588627;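 active means calcium response B-score plate-corrected fluorescence ratio at least 3 library SD, with starting fluorescence B-score inside 5 SD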
#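 Test system: Stable human MrgX1 HEK293 cell line | Schedule: Overnight plating before 1 h dye loading | Read-out basis: Baseline-normalised fluorescence change ratio, B-scored | Detection: Kinetic calcium dye fluorescence, Fluo-4 NW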
# RGS4 block valid = RGS4 inhibitor validation; shares compounds with RGS4 inh; 1,700 compounds, 65% hits; calcium response, % at 10 µM; AID 492999; HEK293 M3R/RGS4, carbachol calcium Fluo-4 fluorescence; carbachol added at its EC20; 0 = buffer wells, 100 = carbachol control;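 active means duplicate-averaged calcium response above the buffer-only control mean plus 5 SD of those controls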;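 further: integrated fluorescence ratio F max minus min over baseline F0; higher response in RGS4-induced cells means RGS4 inhibition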
# M3R Ca ctr = non-induced cell nonspecific activity of RGS4 inhibitors. AID 493000. HEK293 M3R non-induced, carbachol calcium Fluo-4; submaximal (EC20) carbachol stimulus; buffer wells 0%, carbachol control wells 100%. shares compounds with RGS4 inh. 1,900 compounds, 20% hits. activity (percent), % at 10 µM; call rule not given here;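 further: RGS4 induction absent so cells express M3R without RGS4; higher means more calcium signal and flags a non-specific hit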
# M3R basal Ca ctr = second counter-screen for RGS4 inhibitors: non-induced cells without carbachol; shares compounds with RGS4 inh; HEK293 M3R/RGS4 non-induced, Fluo-4 calcium, no carbachol; normalised: buffer wells 0%, carbachol wells 100%; calcium response (agonist-mode artifact), % at 10 µM; 1,900 compounds, 22% hits;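 active means duplicate-averaged calcium rise in uninduced cells above buffer wells' mean plus 5 SD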
# * hit, by the source's call; i = inactive; . = no result given. This is a sample that favours compounds with a hit; in the whole collection about 3.5% have one here.
SMILES,MrgX1 PAM,RGS4 inh,RGS4 act,MrgX1 antag,MrgX1 ag,RGS4 block valid,M3R Ca ctr,M3R basal Ca ctr
CCOc1cccc(CN2CCN(CCCc3ccccc3)C(CCO)C2)c1O (stereo unspecified),i,i,i,i,i,.,.,.
CC(C)(C)c1ccc(CN2N=Nc3ccccc3S2(=O)=O)cc1,i,i,i,i,i,.,.,.
CCC(C)NC(=O)C1CCCN(C(=O)Nc2ccc(F)cc2)C1 (stereo unspecified),i,i,i,i,i,.,.,.
COc1cccc(Cn2c(=O)c3[nH]cnc3n(-c3ccccc3C)c2=O)c1,i,i,i,i,i,.,i,i
CN1C(=O)S/C(=C\c2ccccc2OCc2ccc(C(=O)O)cc2)C1=O,i,6.2*,i,i,i,14%*,i,i
O=C(Nc1ccc2nc3n(c(=O)c2c1)CCCCC3)c1c(F)ccc([N+](=O)[O-])c1F,i,5.2*,i,i,37*,33%*,i,12%*
CCN(C#N)c1nc(NC(C)C)nc(NC(C)C)n1,i,i,i,i,i,i,i,i
COc1ccc(OC)c(NC(=O)c2[nH]c(C)c(C(C)=O)c2C)c1,i,i,i,i,i,.,.,.
O=C(Nc1ccc(C(=O)N2CCCC2)cc1)c1ccccc1Br,i,i,i,i,i,.,.,.
Cc1ccc(/C(C#N)=C\c2ccc(N3CCOCC3)o2)cc1,i,i,i,i,i,.,.,.
COc1ccccc1N1CC(C(=O)Nc2nnc(SCC(=O)N3CCOCC3)s2)CC1=O (stereo unspecified),i,i,i,i,i,.,.,.
CCOc1ccc(-n2c(=O)c3sccc3n(Cc3ccc(C)cc3)c2=O)cc1,i,i,i,i,i,.,.,.
Cc1cc(C(=O)CSc2nnc(-c3cccnc3)n2-c2ccccc2F)c(C)n1CC1CCCO1 (stereo unspecified),i,i,i,i,i,.,.,.
